Only some compounds are listed: those with a hit (about 1.3% of all), similar ones and a draw of the others.
Cardiac RTF inh: cardiac RTF calcium desensitization. AID 493244. inhibition, % at 7.15 µM. 340,000 compounds, 0.12% hits. IANBD-labeled cardiac RTF, Ca2+ fluorescence;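 active means inhibition above the mean inhibition of all tested compounds plus 3 SD, cut at about 17% in these data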;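 further: assay run at fixed EC70 calcium of 1.6 mM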
LANA DNA inh: blocks KSHV LANA C-terminal domain binding to DNA; MBP-C-LANA/FAM-LBS DNA binding, fluorescence polarization; inhibition, % at 9 µM; 340,000 compounds, 0.078% hits;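 active means highest replicate inhibition at or above 60% at 9 µM, even if other replicates fall short; inactive means all replicates below 60% inhibition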;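 further: 0% = neutral control wells and 100% = 4 µM acridine orange control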
Keap1 Nrf2 FP: inhibitors of human Keap1-Nrf2 protein-protein interaction | 340,000 compounds, 0.15% hits | AID 504523 | Keap1 Kelch-Nrf2 peptide fluorescence polarization, 1536-well | Q14145 | inhibition, % at 9.4 µM; in the data active means inhibition above about 12%;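 further: human Keap1 Kelch domain with fluorescein labeled Nrf2 9mer peptide probe; 0% = neutral control wells and 100% = peptide positive control; higher means more block of Keap1 binding to Nrf2 peptide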
Target sequence (Q14145 whole entry, looked up, the tested form may be a part): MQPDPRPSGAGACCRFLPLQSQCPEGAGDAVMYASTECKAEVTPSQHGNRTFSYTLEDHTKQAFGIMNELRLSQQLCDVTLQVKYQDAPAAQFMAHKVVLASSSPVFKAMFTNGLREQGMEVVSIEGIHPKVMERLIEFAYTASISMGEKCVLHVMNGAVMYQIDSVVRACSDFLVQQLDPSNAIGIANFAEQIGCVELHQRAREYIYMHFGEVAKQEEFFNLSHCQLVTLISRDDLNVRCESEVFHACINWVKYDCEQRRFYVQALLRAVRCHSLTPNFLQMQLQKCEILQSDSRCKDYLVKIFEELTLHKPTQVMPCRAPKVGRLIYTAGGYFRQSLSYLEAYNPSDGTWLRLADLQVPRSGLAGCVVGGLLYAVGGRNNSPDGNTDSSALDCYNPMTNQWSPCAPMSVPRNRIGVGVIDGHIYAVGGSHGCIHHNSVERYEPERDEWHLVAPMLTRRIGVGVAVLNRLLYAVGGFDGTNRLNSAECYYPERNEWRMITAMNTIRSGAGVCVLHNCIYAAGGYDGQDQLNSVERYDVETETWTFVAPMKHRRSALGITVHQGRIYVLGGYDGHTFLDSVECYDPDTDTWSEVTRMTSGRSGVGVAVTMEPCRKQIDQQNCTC
RTF Ca sens act: cardiac RTF calcium sensitization. P19429+P45379. IANBD-labeled TnC RTF fluorescence at EC20 calcium; 0% EC20 calcium, 100% full calcium. activation, % at 7.2 µM. 340,000 compounds, 0.24% hits. AID 493008;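 active means activation above the mean over all tested compounds plus 3 SD, cut at about 30% in these data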;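 further: rise in fluorescence read as greater calcium sensitivity of cardiac thin filaments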
CAL PDZ FP-1: human CAL PDZ-peptide interaction inhibition; Q9HD26; inhibition, % at 20 µM; 330,000 compounds, 0.02% hits; purified CAL PDZ, TMR-peptide fluorescence polarization, 1 h; AID 504414;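 active means highest replicate inhibition of at least 40%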;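 further: plate controls were DMSO neutral control wells for no effect and unlabeled competitor peptide control wells for full effect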
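Test system: purified CerCALP PDZ construct; Compound dosing: one concentration, 20 µM compound; Also added: TMR-labelled reporter peptide T*-PRC34 bound in PDZ groove; Read-out: inhibition from polarization loss; Controls: unlabelled peptide and DMSO controls; Signal: FP readout, S and P plane fluorescence; Incubation: 1 h at RT.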
CAL PDZ FP-2: inhibitors of human CAL PDZ peptide binding. purified CAL PDZ, TMR-peptide fluorescence polarization, 1 h. 300,000 compounds, 0.92% hits. inhibition, % at 24.9 µM. AID 602252;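 active means mean inhibition of at least 30% with at least half of replicates also reaching 30%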;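 further: 0% = DMSO neutral control and 100% = excess unlabeled competitor peptide PRC23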
Keap1 TSA: binders of human Keap1 Kelch domain; shares compounds with Keap1 Nrf2 FP; Keap1 Kelch thermal shift, delta Tm; active compounds read high; max delta Tm, degrees C; 400 compounds, 8% hits; AID 651823; in the data active means max delta Tm above about 0.48 degrees C
Dye-only ctr: shifts Sypro Orange melt without protein, a false positive; shares compounds with Keap1 Nrf2 FP; 140 tested, under 10 active; delta Tm, degrees C (concentration not given with the values); Sypro Orange dye-only thermal melt, no protein, delta Tm; top dose 26 µM; AID 651858;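 active means at highest dose tested, delta Tm positive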
* hit, by the source's call.

How did Cc1ccc(SCC(=O)Nc2ccc3c(c2)C(=O)NC3=O)cc1 do in these assays?
LANA DNA inh: 1; Keap1 Nrf2 FP: 1; CAL PDZ FP-1: -1; CAL PDZ FP-2: -10

Results for Cc1sc2ncnc(OCC(=O)Nc3ccc4c(c3)OCCO4)c2c1C ?
Cardiac RTF inh: -37; LANA DNA inh: 1; Keap1 Nrf2 FP: -6; RTF Ca sens act: 11; CAL PDZ FP-1: -1; CAL PDZ FP-2: -4

How did O=C1CC(c2ccc3c(c2)OCCO3)Oc2ccccc21 (centres undefined) do in these assays?
Cardiac RTF inh: -3; LANA DNA inh: -1; Keap1 Nrf2 FP: -5; RTF Ca sens act: -2; CAL PDZ FP-1: -1; CAL PDZ FP-2: -3

What do the screens show for `O=C(CN1C(=O)NC2(CCCC2)C1=O)Nc1ccc(C(F)(F)F)cc1`?
Cardiac RTF inh: 3; LANA DNA inh: -2; Keap1 Nrf2 FP: 12*; RTF Ca sens act: -7; CAL PDZ FP-1: -3; CAL PDZ FP-2: -3; Keap1 TSA: -0.12

Results for Cc1ccc(OC(C)C(=O)N2CCN(c3ccccn3)CC2)cc1 (centres undefined) ?
Cardiac RTF inh: -7; LANA DNA inh: 18; Keap1 Nrf2 FP: 35*; RTF Ca sens act: 4; CAL PDZ FP-1: -1; Keap1 TSA: -0.04

How did O=C(O)CCNc1ccc(NCCC(=O)O)c2c1C(=O)c1ccccc1C2=O do in these assays?
Cardiac RTF inh: -22; LANA DNA inh: 55; Keap1 Nrf2 FP: 13*; RTF Ca sens act: 7; CAL PDZ FP-1: -3; CAL PDZ FP-2: 4; Keap1 TSA: 0.63*; Dye-only ctr: -26

How did CC(=O)Nc1ccc2c(c1)N(C(=O)CN(C)C)c1ccccc1CC2 do in these assays?
Cardiac RTF inh: 1; LANA DNA inh: 27; Keap1 Nrf2 FP: 123*; RTF Ca sens act: 3; CAL PDZ FP-1: 1; CAL PDZ FP-2: -3; Keap1 TSA: -0.18

How did COc1cccc(CC(=O)N(CCC2=CCCCC2)c2c(N)n(Cc3ccccc3)c(=O)[nH]c2=O)c1 do in these assays?
Cardiac RTF inh: -5; LANA DNA inh: -1; Keap1 Nrf2 FP: -1; RTF Ca sens act: -10; CAL PDZ FP-1: -1

Results for COc1cc(C#Cc2c(C=O)n(C)c3ccccc23)cc(OC)c1 ?
Cardiac RTF inh: -12; LANA DNA inh: 12; Keap1 Nrf2 FP: 30*; RTF Ca sens act: 3; CAL PDZ FP-1: 1; CAL PDZ FP-2: 4; Keap1 TSA: -0.17

How did O=C(C1=C(O)C(=O)N(c2nccs2)C1c1ccccc1)c1cc2ccccc2o1 (centres undefined) do in these assays?
Cardiac RTF inh: -86; LANA DNA inh: 37; Keap1 Nrf2 FP: 42*; RTF Ca sens act: 34*; CAL PDZ FP-1: 0; CAL PDZ FP-2: -7; Keap1 TSA: -0.1

What do the screens show for `CC(C)c1ccc(COC(=O)CN2C(=O)NC3(CCCCC3C)C2=O)cc1` (centres undefined)?
Cardiac RTF inh: -4; LANA DNA inh: 0; Keap1 Nrf2 FP: 2; RTF Ca sens act: -6; CAL PDZ FP-1: -1; CAL PDZ FP-2: -1

What do the screens show for `COc1ccc(NC(=O)c2cccc(-c3ccc(O)cc3)c2)cn1`?
Cardiac RTF inh: -36; LANA DNA inh: 41; Keap1 Nrf2 FP: 13*; RTF Ca sens act: 16; CAL PDZ FP-1: -5; CAL PDZ FP-2: -6; Keap1 TSA: 0.15

What do the screens show for `CN(C)S(=O)(=O)c1ccc(NC(=O)N2CCN(c3cccc(C(F)(F)F)c3)CC2)cc1`?
Cardiac RTF inh: 4; LANA DNA inh: -2; Keap1 Nrf2 FP: -2; RTF Ca sens act: -4; CAL PDZ FP-1: 1; CAL PDZ FP-2: -4

Results for CN(C)c1ccc(/C=N/NC(=O)CCC(=O)NCc2ccccc2)cc1 ?
Cardiac RTF inh: 1; LANA DNA inh: 5; Keap1 Nrf2 FP: 53*; RTF Ca sens act: -1; CAL PDZ FP-1: -1; CAL PDZ FP-2: -7; Keap1 TSA: -0.19

Results for Cn1c(=O)c(NCCc2ccccc2)c2c3c(cccc31)C(=O)c1ccccc1-2 ?
Cardiac RTF inh: inactive; LANA DNA inh: 101*; Keap1 Nrf2 FP: 45*; RTF Ca sens act: active; CAL PDZ FP-1: 14; CAL PDZ FP-2: 20; Keap1 TSA: 0

What do the screens show for `CCOC(=O)C1=C(c2ccccc2)c2ccc(OC)cc2N(S(=O)(=O)C(F)(F)F)C1C(=O)OCC` (centres undefined)?
Cardiac RTF inh: -4; LANA DNA inh: 6; Keap1 Nrf2 FP: -4; RTF Ca sens act: -2; CAL PDZ FP-1: 0; CAL PDZ FP-2: -4

How did CCc1cc[n+](-c2nc([O-])sc2C=O)cc1 do in these assays?
Cardiac RTF inh: -27; LANA DNA inh: 43; Keap1 Nrf2 FP: 29*; RTF Ca sens act: 22; CAL PDZ FP-1: 0; Keap1 TSA: -0.06

How did CC(C)c1nnc(N2C(=O)C(O)=C(C(=O)c3cccs3)C2c2ccccc2)s1 (centres undefined) do in these assays?
Cardiac RTF inh: -46; LANA DNA inh: 35; Keap1 Nrf2 FP: 20*; RTF Ca sens act: 25; CAL PDZ FP-1: -2; CAL PDZ FP-2: 5; Keap1 TSA: -0.16

What do the screens show for `O=C(C[N+]1(CC#Cc2ccccc2)CCOCC1)c1ccc(Cl)cc1`?
Cardiac RTF inh: -23; LANA DNA inh: 0; Keap1 Nrf2 FP: -2; RTF Ca sens act: -5; CAL PDZ FP-1: -2; CAL PDZ FP-2: -2

How did Cc1cccc(N2C(=O)c3cccc4c(N(C)CCO)ccc(c34)C2=O)c1 do in these assays?
Cardiac RTF inh: -273; LANA DNA inh: 68*; Keap1 Nrf2 FP: 12*; RTF Ca sens act: 331*; CAL PDZ FP-1: -2; CAL PDZ FP-2: -1; Keap1 TSA: -0.01

Results for Cc1ccccc1NC(=O)Nc1ccccn1 ?
Cardiac RTF inh: -15; LANA DNA inh: 2; Keap1 Nrf2 FP: -6; RTF Ca sens act: -4; CAL PDZ FP-1: 0; CAL PDZ FP-2: -3

How did O=C(C1=C(O)C(=O)N(CCc2ccccc2)C1c1ccncc1)c1cc2ccccc2o1 (centres undefined) do in these assays?
Cardiac RTF inh: 1; LANA DNA inh: 1; Keap1 Nrf2 FP: -2; RTF Ca sens act: 6; CAL PDZ FP-1: -1; CAL PDZ FP-2: -1

How did O=C(Nc1ccccc1C(=O)N1CCCCCC1)c1ccc(F)cc1 do in these assays?
Cardiac RTF inh: -3; LANA DNA inh: 21; Keap1 Nrf2 FP: 35*; RTF Ca sens act: -4; CAL PDZ FP-1: -1; CAL PDZ FP-2: 0; Keap1 TSA: -0.16; Dye-only ctr: -27
